Measured values taken from ChEMBL document CHEMBL1152768, “4-Benzyloxy-gamma-sultone derivatives: discovery of a novel family of non-nucleoside inhibitors of human cytomegalovirus and varicella zoster virus” (J Med Chem, 2009).

Experiments:
[1] = test system: Human betaherpesvirus 5; experiment: Antiviral activity against HCMV Davis infected in human HEL cells assessed inhibition of virus-induced cytopathicity after 7 days postinfection; format: functional, organism-based; details: Human betaherpesvirus 5, Davis, 168 h
Procedure, shortened: (§1)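 HEL fibroblasts were infected at 100 PFU. After 2 h, residual virus was removed and medium with test compound was added at several concentrations, in duplicate. Cells were incubated 7 days at 37 °C, fixed with ethanol and stained with Giemsa.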

[2] = test system: Human betaherpesvirus 5; experiment: Antiviral activity against HCMV AD169 infected in human HEL cells assessed inhibition of virus-induced cytopathicity after 7 days postinfection; format: functional, organism-based; details: Human betaherpesvirus 5, AD169, HEL, 168 h; procedure, shortened: as §1
[3] = test system: Human alphaherpesvirus 3; experiment: Antiviral activity against thymidine kinase expressing Varicella zoster virus Oka infected in human HEL cells assessed reduction in viral plaque formation; format: functional, organism-based; details: Human alphaherpesvirus 3, Oka
Procedure, shortened: (§2)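 Confluent HEL cell monolayers were inoculated with VZV at 20 PFU per well. Residual virus was removed after 2 h, and compound was added at varying concentrations, in duplicate.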

[4] = test system: Human alphaherpesvirus 3; experiment: Antiviral activity against thymidine kinase deficient Varicella zoster virus 07/1 infected in human HEL cells assessed reduction in viral plaque formation; format: functional, organism-based; details: Human alphaherpesvirus 3, HEL; procedure, shortened: as §2
[5] = Cytotoxicity against human HEL cells assessed as morphological alteration after 3 days; format: cell-based
Procedure, shortened: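 HEL cultures were examined under the microscope. MCC was recorded as the compound concentration causing a microscopically detectable alteration of normal cell morphology.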

[6] = Cytotoxicity against human HEL cells assessed as reduction of growth after 3 days; format: cell-based
Procedure, shortened: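 HEL cells were seeded at 5 × 10³ cells/well and grown 24 h before compound was added at different concentrations. After 3 days at 37 °C, cells were counted with a Coulter counter. CC50, the concentration halving growth relative to untreated controls, was read from plots of cell number (% of control) against concentration.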

Structure (SMILES)	EC50 [1] [µM]	EC50 [2] [µM]	EC50 [3] [µM]	EC50 [4] [µM]	MCC at 72 h [5] [µM]	CC50 at 72 h [6] [µM]
CCC1(Cc2ccccc2)OS(=O)(=O)C=C1NCc1ccccc1 (configuration not stated)	> 80	> 80	37	32	≥ 80	92
CCC1(Cc2ccccc2)OS(=O)(=O)CC1=O (configuration not stated)	400	> 400	10	10.5	> 100	200
CCC1(CC)OS(=O)(=O)C=C1OCc1ccccc1	234	> 400	175	155	> 400	200
CCC1(Cc2ccccc2)OS(=O)(=O)C=C1OC (racemic)	> 400	> 400	168	285	> 400	> 200
CCC1(Cc2ccccc2)OS(=O)(=O)C=C1OCC=C(C)C (racemic)	> 80	> 80	59	52	400	112
CCC1(Cc2ccccc2)OS(=O)(=O)C=C1OCC#N (racemic)	235	> 80	199	199	> 400	> 200
CCC1(Cc2ccccc2)OS(=O)(=O)C=C1OCC1CCCCC1 (racemic)	> 200	> 200	20	7	≥ 200	> 200
CC(C)CC1(Cc2ccccc2)OS(=O)(=O)C=C1OCc1ccccc1 (racemic)	> 400	> 400	> 80	> 80	≥ 80	102
CC1(C(c2ccccc2)c2ccccc2)OS(=O)(=O)C=C1OCc1ccccc1 (racemic)	> 400	> 80	> 80	> 80	≥ 400	200
CCCC1(Cc2ccccc2)OS(=O)(=O)C=C1OCc1ccccc1 (racemic)	> 400	> 400	> 80	> 400	≥ 400	200
CC(C)C1(Cc2ccccc2)OS(=O)(=O)C=C1OCc1ccccc1 (racemic)	> 400	> 400	> 80	> 16	≥ 80	200
CCC1(Cc2ccccc2)OS(=O)(=O)C=C1OCc1ccc([N+](=O)[O-])cc1 (racemic)	> 80	> 400	80	54	≥ 80	< 200
CCC1(Cc2ccccc2)OS(=O)(=O)C=C1OS(=O)(=O)c1ccc(C)cc1 (racemic)	> 80	> 80	> 80	> 80	400	109
CCC1(Cc2ccccc2)OS(=O)(=O)C=C1OCc1ccc(C(F)(F)F)cc1 (racemic)	8	12	7.7	6.7	≥ 16	99
CCC1(Cc2ccccc2)OS(=O)(=O)C=C1OCCCCc1ccccc1 (racemic)	7.8	> 3.2	6.2	> 20	≥ 20	99
CCC1(Cc2ccccc2)OS(=O)(=O)C=C1OCCCCCCc1ccccc1 (racemic)	6.4	< 3.2	8.7	8.4	≥ 20	< 200
O=S1(=O)C=C(OCc2ccccc2)C2(CCc3ccccc3C2)O1 (racemic)	> 80	> 400	80	> 16	≥ 80	131
CC1(Cc2ccccc2)OS(=O)(=O)C=C1OCc1ccccc1 (racemic)	> 200	> 200	306	> 400	> 400	68
C=CCOC1=CS(=O)(=O)OC1(CC)Cc1ccccc1 (racemic)	> 400	> 400	> 16	> 16	80	> 200
CCC1(Cc2ccccc2)OS(=O)(=O)C=C1OCC(=O)OC (racemic)	> 400	> 400	> 400	> 400	> 400	> 200
CCC1(Cc2ccccc2)OS(=O)(=O)C=C1OCCCc1ccccc1 (racemic)	8.7	9	> 3.2	6.5	≥ 20	133
CCC1(Cc2ccccc2)OS(=O)(=O)C=C1OC(=O)c1ccccc1 (racemic)	179	> 400	> 400	> 400	> 400	> 200
CCC1(Cc2ccccc2)OS(=O)(=O)C=C1OC(c1ccccc1)c1ccccc1 (racemic)	> 400	> 400	> 80	> 80	≥ 80	> 200
O=c1[nH]c(=O)n([C@H]2C[C@H](O)[C@@H](CO)O2)cc1/C=C/Br [BRIVUDINE]	–	–	0.015	140	> 150	600
